Series [1] in a line: Cytotoxicity against human C8166 cells by MTT assay. In kind it is cell-based. The gist of the method:
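C8166 cells assessed for cytotoxicity by MTT; CC50 derived. AZT positive control.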
(In general: Tetrazolium dyes change colour on reduction, which living cells bring about.)

Series [2] concerns Human immunodeficiency virus 1. As to the kind of experiment: Antiviral activity against HIV1 assessed as inhibition of cytopathic effect by microtiter syncytium formation infectivity assay. In kind it is functional, organism-based. The essentials: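 HIV-1 cytopathic-effect inhibition read as syncytium formation in microtiter format; EC50 derived. AZT positive control.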
A short description of series [3]: Therapeutic index, ratio of CC50 for human C8166 cells to EC50 for HIV1. Format: cell-based. The note with it: read-out: Ratio CC50/EC50. The gist of the method:
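Therapeutic index computed as CC50 (MTT cytotoxicity in C8166 cells) divided by EC50 (inhibition of HIV-1 cytopathic effect, syncytium formation in microtiter assay).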

Series [4] relates to MCF7. Put plainly: Cytotoxicity against human MCF7 cells after 48 hrs by MTT assay. Format: functional, cell-based. The note with it: MCF7, 48 h.
Series [5] has as its system SW480. Put plainly: Cytotoxicity against human SW480 cells after 48 hrs by MTT assay. In kind it is functional, cell-based. The note with it: SW480, 48 h.
In series [6] the test system is A549. Put plainly: Cytotoxicity against human A549 cells after 48 hrs by MTT assay. In kind it is functional, cell-based. The note with it: A549, 48 h.
Series [7] deals with SMMC-7721. Put plainly: Cytotoxicity against human SMMC7721 cells after 48 hrs by MTT assay. In kind it is functional, cell-based. The note with it: SMMC-7721, 48 h.
Series [8] has as its system HL-60. As to the kind of experiment: Cytotoxicity against human HL60 cells after 48 hrs by MTT assay. In kind it is functional, cell-based. The note with it: HL-60, 48 h.

Data on ten compounds can be found in ChEMBL document CHEMBL3593189, “Kadcoccinic Acids A-J, Triterpene Acids from Kadsura coccinea” (J Nat Prod, 2015).

The structures appear in SMILES notation. pEC50, pIC50: −log10 of the molar value.

A word on the CC50: it is the concentration at which the toxic effect on the cells reaches its halfway point. In general, pEC50 refers to the negative decadic logarithm of the EC50, by convention in mol/L. In general, pIC50 refers to the IC50 on a negative log10 scale, so that one unit is a factor of ten. A lower pIC50 goes with a large IC50.

For `C=C1[C@@H]([C@H](C)CC/C=C(/C)C(=O)O)CC[C@@]2(C)C3=C(C[C@@H]12)[C@@](C)(CC(=O)O)[C@H](C(C)(C)C(=O)O)CC3`, the CC50 in series [1] is over 200 µM. In addition, the pEC50 in series [2] was 3.92. For the same compound, the selectivity ratio in series [3] is over 1.7.
For the compound `Cc1cn([C@H]2C[C@H](N=[N+]=[N-])[C@@H](CO)O2)c(=O)[nH]c1=O` [ZIDOVUDINE], the CC50 in series [1] came out at 4690 µM. The pEC50 in series [2] was 7.70. The selectivity ratio in series [3] was over 230000.
Taken in the same sequence, the figures for `C=C1[C@@H]([C@H](C)CC/C=C(/C)C(=O)O)CC[C@@]2(C)[C@@H]3CC[C@@H](C(C)(C)O)[C@](C)(CCC(=O)O)C3=C[C@@H]12` were 143 µM, 4.23 and 2.4.
On to `C=C1[C@@H]([C@H](C)CC/C=C(/C)C(=O)O)CC[C@@]2(C)[C@@H]3CC[C@@H](C(C)(C)O)[C@](C)(CCC(=O)OC)C3=C[C@@H]12`, for which the pIC50 in series [4], in series [5], in series [6], in series [7] and in series [8] was under 5.00 throughout. In series [1], this compound returned a CC50 of 142 µM. For the same compound, the pEC50 in series [2] was 4.09. Further, the selectivity ratio in series [3] amounted to 1.8.
On to `C=C1[C@@H]([C@H](C)CC/C=C(/C)C(=O)O)CC[C@@]2(C)[C@@H]3CC[C@H]4C(C)(C)OC(=O)CC[C@]4(C)C3=C[C@@H]12`, for which the pIC50 in series [4], in series [5], in series [6], in series [7] and in series [8] was under 5.00 in each case.
For the compound `CO[C@@]12CC[C@H]3C(C)(C)C(=O)CC[C@]3(C)C1=CC1=C(C=O)[C@@H]([C@H](C)CC/C=C(/C)C(=O)O)CC[C@]12C`, the CC50 in series [1] is over 200 µM. In addition, the pEC50 in series [2] is 3.93. In series [3], the selectivity ratio was over 1.7.
For the compound `CC1=C([C@H](C)CC/C=C(/C)C(=O)O)CC[C@@]2(C)[C@@H]3CC[C@H]4C(C)(C)C(=O)CC[C@]4(C)C3=C[C@@H]12`, the pIC50 in series [4], in series [5], in series [6], in series [7] and in series [8] was under 5.00 each time. This compound gave a CC50 in series [1] of 116 µM. Also, the pEC50 in series [2] was 4.21. In series [3], the selectivity ratio was found to be 1.9.
For `C=C1[C@@H]([C@H](C)CC/C=C(/C)C(=O)O)CC[C@@]2(C)[C@@H]3CC[C@@H](C(=C)C)[C@](C)(CCC(=O)O)C3=C[C@@H]12`, the pIC50 in series [4], in series [5], in series [6], in series [7] and in series [8] was under 5.00 each time. Besides, in series [1], the midpoint of cytotoxicity, the CC50, lay at 203 µM. Further, the pEC50 in series [2] is 4.05. Besides, in series [3], the selectivity ratio amounted to 2.3.
`C=C(C)[C@@H]1CC[C@@H]2C(=C[C@@]3(OC)C(=C)[C@@H]([C@H](C)CC/C=C(/C)C(=O)O)CC[C@@]23C)[C@@]1(C)CCC(=O)O`: the pIC50 in series [4], in series [5], in series [6], in series [7] and in series [8] was under 5.00 each time. Also, the CC50 in series [1] turned out to be 184 µM. Moreover, the pEC50 in series [2] was 4.15. The selectivity ratio in series [3] stood at 2.6.
On to `C=C1[C@@H]([C@H](C)CC/C=C(/C)C(=O)O)CC[C@@]2(C)[C@@H]3CC[C@@H](C(C)(C)C(=O)O)[C@](C)(CC(=O)O)C3=C[C@@H]12`, for which the pIC50 in series [4], in series [5], in series [6], in series [7] and in series [8] was under 5.00 each time. Besides, the CC50 in series [1] was over 200 µM. For the same compound, in series [2], the pEC50 was 4.16. Besides, the selectivity ratio in series [3] is over 2.9.
